# ChEMBL document CHEMBL2385032, “Dual-functional abeo-taxane derivatives destabilizing microtubule equilibrium and inhibiting NF-κB activation” (2013)
# The source made the active and inactive calls. The rule behind the calls is not given here.
# Assays:
# PC-3 [1] = assay: Induction of microtubule polymerization in human PC3 cells assessed as bundled sheet like pattern at 200 nM after 24 hrs by DAPI staining-based immunofluorescence microscopic analysis; assay type: cell-based
# In short: (§1)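 PC-3 cells grown on chamber slides 36 h, then treated 24 h (test agents 2, 5 or 10 μM; reference agents 200 nM); fixed in 4% paraformaldehyde, permeabilized with 0.5% Triton X-100, stained with anti-α-tubulin monoclonal plus FITC secondary and DAPI for nuclei; spindle and microtubule morphology by fluorescence microscopy.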
# Tubulin (Homo sapiens) [2] = molecular target: T1, Tubulin (Homo sapiens) (UniProt P68371+Q9H4B7+P0DPH7+P68366+Q13509+Q71U36+P04350+Q3ZCM7+P07437+P68363+Q9BQE3+Q6PEY2+Q13885+Q9BVA1+Q9BUF5); assay: Induction of tubulin (unknown origin) polymerization at 3 uM by fluorescence assay; assay type: protein-complex assay
# In short: (§2)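 Cell-free tubulin polymerization kit; tubulin mixed with DMSO control, 500 μM CaCl2, 3 μM paclitaxel or test compounds at 15 or 30 μM; polymerization followed kinetically by fluorescence, excitation 340 nm, emission 420 nm, in a temperature-regulated fluorimeter. Three independent experiments in triplicate.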
# T47D = assay: Cytotoxicity against human T47D cells; assay type: functional
# In short: (§3)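 NCI-60 human tumor cell line screen run by standard NCI protocol: single-dose prescreen at 10 μM, then multi-dose testing of compounds giving over 50% growth inhibition; GI50 = concentration for 50% growth inhibition.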
# DU-145 = assay: Cytotoxicity against human DU145 cells; assay type: functional; in short: as §3
# OVCAR-3 = assay: Cytotoxicity against human OVCAR3 cells; assay type: functional; in short: as §3
# RXF 393 = assay: Cytotoxicity against human RXF393 cells; assay type: functional; in short: as §3
# LOX IMVI = assay: Cytotoxicity against human LOXIMVI cells; assay type: functional
# SNB-19 = assay: Cytotoxicity against human SNB19 cells; assay type: functional; in short: as §3
# NCI-H322M = assay: Cytotoxicity against human NCI-H322M cells; assay type: functional; in short: as §3
# HCT-116 = assay: Cytotoxicity against human HCT116 cells; assay type: functional; in short: as §3
# MOLT-4 = assay: Cytotoxicity against human MOLT4 cells; assay type: functional; in short: as §3
# Tubulin (Homo sapiens) [3] = molecular target: T1, Tubulin (Homo sapiens); assay: Induction of tubulin (unknown origin) polymerization at 30 uM by fluorescence assay; assay type: protein-complex assay; in short: as §2
# HEK-293T = assay: Inhibition of TNF-alpha induced NF-kapppaB activation in HEK293T cells at 1.25 to 5 uM incubated 1 hr prior to TNF-alpha addition measured after 18 hrs by luciferase reporter gene assay; assay type: cell-based; conditions: Homo sapiens
# PC-3 [4] = assay: Induction of microtubule depolymerization in human PC3 cells at 200 nM after 24 hrs by DAPI staining-based immunofluorescence microscopic analysis; assay type: cell-based; in short: as §1
Compound,Activity (PC-3 [1]),Activity (Tubulin (Homo sapiens) [2]),GI50 (T47D),GI50 (DU-145),GI50 (OVCAR-3),GI50 (RXF 393),GI50 (LOX IMVI),GI50 (SNB-19),GI50 (NCI-H322M),GI50 (HCT-116),GI50 (MOLT-4),Activity (Tubulin (Homo sapiens) [3]),inhibition (HEK-293T),Activity (PC-3 [4])
CC(=O)O[C@H]1C(=O)[C@@]2(C)[C@H]([C@H](OC(=O)c3ccccc3)[C@]3(O)C[C@H](OC(=O)[C@H](O)[C@@H](NC(=O)c4ccccc4)c4ccccc4)C(C)=C1C3(C)C)[C@]1(OC(C)=O)CO[C@@H]1C[C@@H]2O [PACLITAXEL],Active,Active,0.01 µM,0.032 µM,0.02 µM,0.05 µM,0.016 µM,0.04 µM,0.05 µM,0.01 µM,0.032 µM,–,–,–
CC(=O)O[C@H]1C[C@H]2OC[C@@]2(OC(C)=O)[C@H]2[C@H](OC(C)=O)[C@]3(C(C)(C)O)C[C@H](OC(=O)[C@H](O)[C@@H](NC(=O)OC(C)(C)C)c4ccccc4)C(C)=C3[C@@H](OC(=O)c3ccccc3)[C@H](OC(C)=O)[C@]12C,–,–,38.9 µM,21.4 µM,15.5 µM,12.6 µM,21.4 µM,33.1 µM,50.1 µM,16.2 µM,42.7 µM,Active,inactive,–
COc1ccc(/C=C\c2cc(OC)c(OC)c(OC)c2)cc1O,–,–,–,–,–,–,–,–,–,–,–,–,–,Active
C=C1C(=O)O[C@@H]2C3O[C@]3(C)CC/C=C(\C)CC[C@@H]12 (some centres undefined),–,–,–,–,19.9 µM,12.6 µM,–,63.1 µM,19.9 µM,10 µM,15.8 µM,–,Active,–
C=C1C(=O)C=C[C@@]2(C)[C@@H](OC(C)=O)[C@H](OC(=O)c3ccccc3)C3=C(C)[C@@H](OC(=O)[C@H](O)[C@@H](NC(=O)c4ccccc4)c4ccccc4)C[C@@]3(C(C)(C)O)[C@@H](OC(C)=O)[C@H]12,–,–,1.7 µM,1.66 µM,1.33 µM,0.52 µM,1.57 µM,15.3 µM,4.69 µM,0.77 µM,2.48 µM,–,–,–
